In ChEMBL document CHEMBL1149670, “Fluorine-containing aryloxyethyl thiocyanate derivatives are potent inhibitors of Trypanosoma cruzi and Toxoplasma gondii proliferation” (Bioorg Med Chem Lett, 2007):
Converted amounts (≈) assume the structure as drawn.

Columns and labels:
Trypanosoma cruzi [1] = test: Antiparasitic activity against Trypanosoma cruzi Y infected gamma irradiated L6E9 myoblast; conditions: L6E9, light or radiation study
Toxoplasma gondii = test: Antiparasitic activity against Toxoplasma gondii tachyzoites m2m3 infected HFF cells; assay type: functional, organism-based
How it was run: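 YFP-expressing m2m3 tachyzoites, filtered and needle-passed, were inoculated at 10⁴/ml onto confluent HFF monolayers. Medium was DMEM with 10% fetal bovine serum, 2 mM glutamine and 1 mM pyruvate, with drugs serially diluted in it. Plates were held at 37 °C and read daily for fluorescence from the bottom (ex 510, em 540 nm). IC50 came from fitting I = Imax·C/(IC50 + C), with Imax = 100%.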

Trypanosoma cruzi [2] = test: Antiparasitic activity against Trypanosoma cruzi Y amastigotes infected gamma irradiated L6E9 myoblast; assay type: functional, organism-based; conditions: L6E9, light or radiation study
How it was run: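 Gamma-irradiated L6E9 myoblasts were kept in DMEM with 20% FCS for 24 h at 37 °C and 5% CO₂. They were then infected with Y-strain trypomastigotes or amastigotes (4.17 × 10⁶/well) for 2 h at 37 °C and 7% CO₂, then washed. [5,6-³H]uracil and aqueous drug solutions were added for 72 h. TCA-precipitable counts were taken on day 3, and percent inhibition was calculated from cpm differences versus control.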

SMILES	IC50 (Trypanosoma cruzi [1])	IC50 (Trypanosoma cruzi [2])	IC50 (Toxoplasma gondii)
Fc1cccc(Oc2ccc(OCCOC3CCCCO3)cc2)c1 (stereo unspecified)	> 20 µg/mL	19 µM	3.99 µM
N#CSCCOc1ccc(Oc2ccccc2)cc1	2.6 µg/mL (≈ 9.58 µM)	12 µM	2.8 µM
O=C1C(O)=C([C@H]2CC[C@H](c3ccc(Cl)cc3)CC2)C(=O)c2ccccc21 [ATOVAQUONE]	–	–	0.29 µM

More lines, main results first:

IC50 (Trypanosoma cruzi [1])	IC50 (Trypanosoma cruzi [2])	SMILES	IC50 (Toxoplasma gondii)
> 20 µg/mL	14.4 µM	Fc1ccc(Oc2ccc(OCCOC3CCCCO3)cc2)cc1 (stereo unspecified)	6.16 µM
1.74 µg/mL (≈ 6.01 µM)	4.3 µM	N#CSCCOc1ccc(Oc2cccc(F)c2)cc1	15.8 µM
1.95 µg/mL (≈ 6.74 µM)	3.7 µM	N#CSCCOc1ccc(Oc2ccc(F)cc2)cc1	3.85 µM
